Results reported in ChEMBL document CHEMBL2176966, “Discovery of 6,7-dihydro-5H-pyrrolo[2,3-a]pyrimidines as orally available G protein-coupled receptor 119 agonists” (J Med Chem, 2012).
Values after ≈ are worked out from the molar mass of the structure shown. Active and inactive are the calls of the source. The rule behind the calls is not given here.

Assays:
Mus musculus [1] = test: Dose normalized AUC (0 to 24 hrs) in mouse at 30 mg/kg; type: ADME, organism-based; design: dose 30 mg/kg; conditions: in vivo
[2] = Induction of GLP1 secretion in mouse GLUTag cells after 2 hrs; type: functional, cell-based
How it was run: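 GLUTag cells were grown to 80% confluence on Matrigel-coated plates in DMEM with 2 mM L-glutamine and 10% FBS. They were preincubated 30 min in Krebs-Ringer buffer (10 mM D-glucose, 0.1% BSA, DPP-IV inhibitor). Compound was then added at varying concentrations in the same buffer for 2 h at 37 °C, 5% CO2. Cleared supernatant was assayed for amidated (active) GLP-1 by sandwich electrochemiluminescence immunoassay.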

[3] = Volume of distribution at steady state in mouse at 30 mg/kg; type: ADME, organism-based; design: dose 30 mg/kg; conditions: in vivo, read-out: Vdss
[4] = Equilibrium solubility of the compound in fasted simulated intestinal fluid; type: physicochemical
Mus musculus [5] = test: Increase in glucagon level in GPR119 knockout mouse at 30 mg/kg, po after 60 mins; type: functional, organism-based; design: dose 30 mg/kg
How it was run: (§1)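 Wild-type and GPR119 knockout mice, fasted overnight, were dosed by oral gavage (30 mg/kg, 10 mL/kg, 0.5% HPMC/0.1% Tween80 vehicle). Plasma was obtained from cardiac blood at 60 min in chilled K2-EDTA containing DPP-4 inhibitor and aprotinin, then stored at −80 °C. Hormone levels were compared with vehicle; n = 8–10.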

[6] = Oral bioavailability in mouse at 30 mg/kg; type: ADME, organism-based; conditions: in vivo
[7] = Half life in mouse at 30 mg/kg; type: ADME, organism-based; design: dose 30 mg/kg; conditions: in vivo
MAO-B = biological target: T1, MAO-B (Homo sapiens, UniProt P27338); test: Inhibition of MAO-B at 10 uM
T1 sequence (P27338 whole entry): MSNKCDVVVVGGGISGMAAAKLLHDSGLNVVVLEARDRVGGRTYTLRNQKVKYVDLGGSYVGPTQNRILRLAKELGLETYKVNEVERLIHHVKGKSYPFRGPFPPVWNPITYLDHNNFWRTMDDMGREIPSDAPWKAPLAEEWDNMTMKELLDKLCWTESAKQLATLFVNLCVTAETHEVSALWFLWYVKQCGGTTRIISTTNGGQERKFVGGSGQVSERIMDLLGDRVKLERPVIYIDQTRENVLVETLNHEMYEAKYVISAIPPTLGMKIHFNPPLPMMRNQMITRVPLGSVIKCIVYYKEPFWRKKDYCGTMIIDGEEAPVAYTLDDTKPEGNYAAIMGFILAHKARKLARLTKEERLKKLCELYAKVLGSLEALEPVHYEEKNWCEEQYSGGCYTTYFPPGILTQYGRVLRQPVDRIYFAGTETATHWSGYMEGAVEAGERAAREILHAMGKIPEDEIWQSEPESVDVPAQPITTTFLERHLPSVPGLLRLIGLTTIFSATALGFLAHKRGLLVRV
How it was run: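 Compound was tested at 10 μM in a panel of 68 receptors, ion channels and enzymes. Percent inhibition or stimulation was recorded.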

[8] = Clearance in rat at 30 mg/kg; type: ADME, organism-based; design: dose 30 mg/kg; conditions: in vivo
PCC = test: Induction of GLP1 secretion in C57BL/6 mouse PCC cells at 0.1 to 1 uM after 24 hrs; type: functional, cell-based
How it was run: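 Primary colonic crypts were isolated from mouse colon by three 15 min, 37 °C digests with collagenase II, dispase I, DNase I and hyaluronidase, then pooled and washed. Crypts were seeded on Matrigel-coated plates in high-glucose DMEM with 10% FBS and allowed to attach for 24 h. GLP-1 secretion was then assayed as for GLUTag cells (2 h KRB exposure, electrochemiluminescent active GLP-1 immunoassay).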

Rattus norvegicus [9] = species: Rattus norvegicus; test: Potentiation of 12 mM of glucose-induced insulin secretion in rat islet at 0.3 uM
[10] = Half life in rat at 30 mg/kg; type: ADME, organism-based; design: dose 30 mg/kg; conditions: in vivo
[11] = Clearance in mouse at 30 mg/kg; type: ADME, organism-based; design: dose 30 mg/kg; conditions: in vivo
Mus musculus [12] = test: Increase in GIP level in GPR119 knockout mouse at 30 mg/kg, po after 60 mins by ELISA relative to control; type: functional, organism-based; design: dose 30 mg/kg
How it was run: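 Overnight-fasted wild-type or GPR119 knockout mice were given vehicle (0.5% HPMC/0.1% Tween80) or 30 mg/kg orally at 10 mL/kg. Cardiac blood was drawn 60 min post-dose under isoflurane into chilled K2-EDTA with DPP-4 inhibitor and aprotinin (250 KIU/mL). Plasma was prepared at 4 °C and held at −80 °C. Total GIP was measured by ELISA; n = 10.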

Rattus norvegicus [13] = test: Increase of C-peptide level in Wistar rat at 10 mg/kg, po after 10 to 90 mins; type: functional, organism-based; design: dose 10 mg/kg
How it was run: (§2)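 Male Wistar rats (300–350 g) with jugular and femoral vein catheters, one week post-surgery, fasted overnight. Randomized to vehicle (n = 19) or oral compound (n = 8). About 90 min after gavage, a hyperglycemic clamp was started: a glucose bolus into the femoral vein, then variable-rate infusion holding glucose at 190–210 mg/dL. Serum C-peptide was measured by RIA, first phase 0–5 min and second phase 10–90 min.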

[14] = Cmax in mouse at 30 mg/kg; type: ADME, organism-based; design: dose 30 mg/kg; conditions: in vivo
Mus musculus [15] = test: Increase in GLP-1 level in GPR119 knockout mouse at 30 mg/kg, po after 60 mins by electrochemiluminescence assay; type: functional, organism-based; design: dose 30 mg/kg
How it was run: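 Wild-type and GPR119 knockout mice, fasted overnight, received vehicle (0.5% HPMC/0.1% Tween80) or 30 mg/kg by oral gavage at 10 mL/kg. At 60 min, blood was taken by cardiac puncture under isoflurane into chilled K2-EDTA tubes with DPP-4 inhibitor and aprotinin (250 KIU/mL). Plasma was spun at 4 °C and stored at −80 °C. Total GLP-1 was measured by electrochemiluminescence immunoassay; n = 10.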

Cytochrome P450 2C9 = Cytochrome P450 2C9 (Homo sapiens, UniProt P11712); test: Inhibition of CYP2C9; type: ADME
Sequence of Cytochrome P450 2C9 (P11712 whole entry): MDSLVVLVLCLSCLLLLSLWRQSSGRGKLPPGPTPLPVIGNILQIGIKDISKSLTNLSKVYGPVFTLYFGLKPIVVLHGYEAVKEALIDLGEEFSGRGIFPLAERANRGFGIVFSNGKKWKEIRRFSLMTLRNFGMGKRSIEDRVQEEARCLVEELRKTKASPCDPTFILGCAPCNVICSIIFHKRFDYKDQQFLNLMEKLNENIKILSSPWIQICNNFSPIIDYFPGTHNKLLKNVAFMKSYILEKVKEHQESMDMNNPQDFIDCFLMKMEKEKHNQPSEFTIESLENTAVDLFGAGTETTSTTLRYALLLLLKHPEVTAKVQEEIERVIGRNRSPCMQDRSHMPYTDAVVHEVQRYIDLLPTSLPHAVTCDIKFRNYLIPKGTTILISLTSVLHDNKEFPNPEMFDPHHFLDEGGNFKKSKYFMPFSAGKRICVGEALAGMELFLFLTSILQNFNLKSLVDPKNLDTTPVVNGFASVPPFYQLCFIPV

Rattus norvegicus [16] = test: Increase of C-peptide level in Wistar rat at 10 mg/kg, po up to 5 mins; type: functional, organism-based; design: dose 10 mg/kg; how it was run: as §2
Mus musculus [17] = test: Increase in glucagon level in GPR119 transgenic wild type mouse at 30 mg/kg, po after 60 mins relative to control; type: functional; how it was run: as §1
[18] = Cmax in rat at 30 mg/kg; type: ADME, organism-based; design: dose 30 mg/kg; conditions: in vivo
[19] = Ratio of drug level brain to plasma in rat at 30 mg/kg; type: ADME, organism-based; design: dose 30 mg/kg; conditions: read-out: BPR
[20] = Volume of distribution at steady state in rat at 30 mg/kg; type: ADME, organism-based; design: dose 30 mg/kg; conditions: in vivo, read-out: Vdss
[21] = biological target: T2, Glucose-dependent insulinotropic receptor (Homo sapiens, UniProt Q8TDV5); test: Agonist activity at human GPR119 receptor expressed in CHO-K1 cells co-expressing 6CRE-luciferase gene after 5 hrs by luciferase reporter gene assay; type: functional, cell-based; conditions: read-out: pEC50 (converted)
T2 sequence (Q8TDV5 whole entry): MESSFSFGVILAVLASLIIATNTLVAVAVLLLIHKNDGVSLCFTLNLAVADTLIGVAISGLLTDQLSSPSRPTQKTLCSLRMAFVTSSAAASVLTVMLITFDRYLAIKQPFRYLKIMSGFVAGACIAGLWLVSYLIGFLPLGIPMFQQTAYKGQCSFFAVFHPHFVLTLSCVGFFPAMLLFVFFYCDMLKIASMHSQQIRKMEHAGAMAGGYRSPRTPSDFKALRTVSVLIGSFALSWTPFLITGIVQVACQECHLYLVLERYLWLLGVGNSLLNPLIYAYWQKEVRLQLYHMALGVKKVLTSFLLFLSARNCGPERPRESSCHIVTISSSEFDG

AUC/dose (Mus musculus [1]): 1.7 µg·h/mL | EC50 [2]: 20 nM | Vd [3]: 0.7 L/kg | solubility thermodynamic [4]: 4 µg/mL (≈ 8.36 µM) | bioavailability [6]: 40% | half-life [7]: 2.8 h | inhibition at 10 µM (MAO-B): 54% | clearance [8]: 8.4 mL/min/kg | half-life [10]: 8.7 h | clearance [11]: 7.2 mL/min/kg | Cmax [14]: 8.4 µM | IC50 (Cytochrome P450 2C9): 3000 nM | Cmax [18]: 9 µM | Kp [19]: 0.7 | Vd [20]: 1.5 L/kg | EC50 [21]: 50.1 nM
SMILES: CC(C)OC(=O)N1CCC(Oc2ncnc3c2CCN3c2ccc(S(C)(=O)=O)cc2F)CC1
Activity (Mus musculus [5]): inactive | Activity (PCC): Active | Activity (Rattus norvegicus [9]): Active | Activity (Mus musculus [12]): inactive | Activity (Rattus norvegicus [13]): Active | Activity (Mus musculus [15]): inactive | Activity (Rattus norvegicus [16]): Active | fold change (FC) (Mus musculus [17]): 2
